# Activity calls are given as the source filed them. The calls are words filed in the database; no cut-off is given here.
# Columns and labels:
# HCT-116 [1] = assay: Induction of apoptosis in human HCT-116 cells assessed as horseshoe shaped nuclei measured for 24 hrs by DAPI staining based microscopic analysis; assay type: functional, cell-based; conditions: dose 1.62-6.5 µM
# Method in brief: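 Then PBS wash, 4% paraformaldehyde fixation 30 min, 0.1% Triton X permeabilisation 15 min, 1 µM DAPI 15 min, PBS wash. Imaged by fluorescence microscopy (ex 350/em 460 nm), 20X.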
# HCT-116 [2] = assay: Induction of morphological change in human HCT-116 cells assessed as change in cell shape incubated for 24 hrs by phase contrast microscopic analysis; assay type: functional, cell-based; conditions: dose 1.62-6.5 µM
# Method in brief: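 HCT-116 plated at 1 × 10^6 cells/mL in RPMI + 10% FBS and allowed to adhere 24 h at 37 °C, 5% CO2. […] After 24 h, morphology imaged by phase-contrast microscopy at 20X.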
# HCT-116 [3] = assay: Cytotoxicity against human HCT-116 cells assessed as inhibition of cell growth measured for 24 hrs by MTT assay; assay type: functional, cell-based; conditions: HCT-116, 24 h
# Method in brief: (§1)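 Cells were kept at 37 °C with 5% CO2 in suitable medium with 10% FBS and 1% antibiotic-antimycotic, and passaged at 80-90% confluency using 0.25% trypsin/1 mM EDTA. They were seeded at 1×10^3–4×10^3 cells/well and attached overnight. Compounds came from 10 mM DMSO stocks diluted in medium and were applied for 24 h. MTT (0.5 mg/mL) was added for 4 h at 37 °C, formazan was dissolved in DMSO, and absorbance was read at 570 nm.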
# [4] = Cytotoxicity against human HaCaT cells assessed as inhibition of cell growth measured for 24 hrs by MTT assay; assay type: toxicity, cell-based; method in brief: as §1
# HCT-116 [5] = assay: Induction of apoptosis in human HCT-116 cells assessed as necrotic cells at 3.25 uM measured after 24 hrs by Annexin V-FITC/propidium iodide staining based flow cytometry (reference value: 0.00%); assay type: functional
# HCT-116 [6] = assay: Induction of cell cycle arrest in human HCT-116 cells assessed as accumulation of cells at G2/M phase at 3.25 uM measured after […] by PI staining based flow cytometry analysis relative to control (reference value: 15.61%); assay type: functional
# HCT-116 [7] = assay: Induction of apoptosis in human HCT-116 cells assessed as early apoptotic cells at 6.50 uM measured after 24 hrs by Annexin V-FITC/propidium iodide staining based flow cytometry (reference value: 0.28%); assay type: functional; conditions: dose 6.5 µM
# HCT-116 [8] = assay: Induction of cell cycle arrest in human HCT-116 cells assessed as accumulation of cells at S phase at 1.62 uM measured after 24 hrs by PI staining based flow cytometry analysis relative to control (reference value: 5.55%)
# HCT-116 [9] = assay: Induction of apoptosis in human HCT-116 cells assessed as cell rounding at 1.62 uM measured for 24 hrs by AO/EB staining based microscopic analysis; assay type: functional
# HCT-116 [10] = assay: Induction of cell cycle arrest in human HCT-116 cells assessed as accumulation of cells at G2/M phase at 6.50 uM measured after 48 hrs by PI staining based flow cytometry analysis relative to control (reference value: 15.61%); assay type: functional; conditions: dose 6.5 µM
# HCT-116 [11] = assay: Induction of cell cycle arrest in human HCT-116 cells assessed as accumulation of cells at S phase at 3.25 uM measured after 24 hrs by PI staining based flow cytometry analysis relative to control (reference value: 5.55%)
smiles,measurement,setting,value
COc1ccc(/C=C(/C(=O)OCc2cn(Cc3cc(F)ccc3F)nn2)c2ccc(OC)c(OC)c2)cc1OC,Activity,HCT-116 [1],Dose-Dependent Effect
same,Activity,HCT-116 [2],Dose-Dependent Effect
same,IC50,HCT-116 [3],3.25 µM
same,IC50 at 24 h,[4],72.2 µM
same,Activity,HCT-116 [5],16.66%
same,Activity,HCT-116 [6],38.72%
same,Activity,HCT-116 [7],10.71%
same,Activity,HCT-116 [8],7.32%
same,Activity,HCT-116 [9],Active
same,Activity,HCT-116 [10],46.89%
same,Activity,HCT-116 [11],9.51%

# — ChEMBL document CHEMBL5252639, “Exploration of cytotoxic potential and tubulin polymerization inhibition activity of cis-stilbene-1,2,3-triazole congeners” (RSC Med Chem, 2023)
